This is a sample that favours compounds with a hit; in the whole collection about 1.7% have one here.
IDE cell inh = inhibits human insulin-degrading enzyme in HEK cells. P14735. FAbetaB cleavage, fluorescence polarization. inhibition, % at 5.59 µM. actives 0.41% (n = 320,000). AID 434962;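 active = percent inhibition above the average of all tested compounds plus 3 SD, set per screening campaign, cut at about 16% in these data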;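 also: IDE supplied by intact live HEK cells; FP after avidin binding of uncleaved biotin substrate so inhibition keeps polarization high; 0% = DMSO wells and 100% = 60 µM reference IDE inhibitor Ii1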
IDE act = IDE (human) activation, cell-based | actives 0.073% (n = 340,000) | P14735 | activation, % at 5.96 µM | HEK cells, FAbeta-B cleavage, fluorescence polarization; 0% vehicle, 100% cell-free pure enzyme wells;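 active = activation above the mean of all tested compounds plus 3 SD, set per screening campaign, cut at about 17% in these data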
CSN inh = blocks human CSN-mediated cullin deneddylation; Purified CSN, SCF-Nedd8-OG deneddylation, fluorescence polarization; Q92905; actives 0.38% (n = 360,000); inhibition, % at 12.5 µM; AID 651999;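 active = pattern-corrected inhibition above about 35%, with an unprinted fluorescence ratio check between 0.5 and 1.5, limit read from the data, passing the limit was not always enough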;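 also: 0% = enzyme with substrate and 100% = substrate without enzyme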
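Assay system: purified human Csn5 enzyme expressed in HEK293T cells; Input: 0.24 nM Csn5 enzyme, final concentration; Reagent: 10 nM SCFSkp2-Nedd8OG; Compound dosing: 12.5 µM single point; Times: reaction 90 min, room temperature; Technique: fluorescence polarization readout.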
TPT1 inhibitor = blocks Candida albicans tRNA 2'-phosphotransferase | recombinant caTPT1, FP RNA substrate dephosphorylation | inhibition, % at 5 µM | actives 0.81% (n = 300,000);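 active = inhibition above the mean of all tested compounds plus 3 SD, set per screening campaign, cut at about 24% in these data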;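 also: plate controls were DMSO alone for no effect and ferristatin control at 100 nM for full effect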
HNF4A DNA FP = change in binding of human HNF4 alpha to DNA | activity change, % at 10 µM | HNF4a-FITC DNA binding, fluorescence polarization, 1 h | P41235 | AID 1224865 | actives 0.3% (n = 360,000); in the data active = activity change above about 30%, passing the limit was not always enough
Target sequence (P41235 whole entry, looked up): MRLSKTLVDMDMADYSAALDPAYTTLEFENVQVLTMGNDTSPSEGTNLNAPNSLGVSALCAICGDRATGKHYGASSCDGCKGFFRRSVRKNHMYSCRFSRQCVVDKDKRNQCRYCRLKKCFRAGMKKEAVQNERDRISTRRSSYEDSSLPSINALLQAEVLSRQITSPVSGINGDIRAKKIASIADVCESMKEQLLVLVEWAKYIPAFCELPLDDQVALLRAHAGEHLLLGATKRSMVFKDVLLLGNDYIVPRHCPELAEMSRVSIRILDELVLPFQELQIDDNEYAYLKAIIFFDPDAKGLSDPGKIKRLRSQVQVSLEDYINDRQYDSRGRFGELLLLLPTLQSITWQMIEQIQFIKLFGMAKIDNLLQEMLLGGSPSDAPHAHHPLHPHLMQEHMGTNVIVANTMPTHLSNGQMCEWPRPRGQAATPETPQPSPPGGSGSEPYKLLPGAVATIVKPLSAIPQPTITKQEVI
Rpn11 inh = blocks the human proteasome subunit Rpn11; O00487; human 26S proteasome, Ub4-pepOG fluorescence polarization; 20S core pre-blocked with epoxomicin; inhibition, % at 20 µM; actives 0.59% (n = 360,000); AID 588493;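 active = inhibition at 20 µM, scaled to each plate's controls, above about 33%, limit read from the data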
Target sequence (O00487 whole entry, looked up): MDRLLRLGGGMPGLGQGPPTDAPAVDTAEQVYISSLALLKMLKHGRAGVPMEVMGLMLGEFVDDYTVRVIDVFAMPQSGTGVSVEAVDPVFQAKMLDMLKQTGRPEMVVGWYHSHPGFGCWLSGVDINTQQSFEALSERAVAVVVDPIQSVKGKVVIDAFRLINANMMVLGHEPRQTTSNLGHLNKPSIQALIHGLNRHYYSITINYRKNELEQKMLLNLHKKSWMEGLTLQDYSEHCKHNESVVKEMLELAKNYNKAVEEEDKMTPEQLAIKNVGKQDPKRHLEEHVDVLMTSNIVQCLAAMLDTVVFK
caTPT1 confirm = TPT1 (C. albicans) inhibition, confirmation | actives 74% (n = 2,400) | inhibition, % at 5 µM | shares compounds with TPT1 inhibitor | recombinant caTPT1, fluorescence polarization, RNase T1 coupled | AID 2149;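 active = inhibition above the primary screen limit, the mean inhibition of all tested compounds plus 3 SD, cut at about 25% in these data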
RNase T1 inh = RNase T1 inhibition in TPT1 counter-screen | shares compounds with TPT1 inhibitor | RNase T1 cleavage, fluorescence polarization, 1536-well | inhibition, % at 5 µM | actives 83% (n = 2,400);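 active = inhibition above the solvent-only control well mean plus 3 SD, limit set per screening run, cut at about 23% in these data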;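 also: plate controls were DMSO wells with enzyme for no effect and wells without RNase T1 for full effect; inhibitors block cleavage so intact labeled substrate keeps polarization high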
* hit, by the source's call; . = no result given.

SMILES | IDE cell inh | IDE act | CSN inh | TPT1 inhibitor | HNF4A DNA FP | Rpn11 inh | caTPT1 confirm | RNase T1 inh
Cc1ccc(CN2C(=O)N/C(=C/c3ccc(-c4ccc(C(=O)O)cc4)o3)C2=O)cc1 | 4.8 | 7.6 | 11.9 | 4.1 | -4.1 | 7.4 | . | .
COc1cccc(-c2nnn(CC(=O)N(C3CCCCC3)C3CCS(=O)(=O)C3)n2)c1 (stereo not given) | . | . | 1.3 | . | -1.5 | -0.9 | . | .
Cc1[nH][nH]c(=O)c1C=Nc1ccc(C(F)(F)F)cc1 | -0.5 | 4.3 | 2.2 | 0.0 | -0.8 | 10.1 | . | .
CCOC(=O)c1sc(Nc2ccccc2)nc1C | 7.0 | 4.0 | -1.7 | -5.6 | -1.0 | -2.6 | . | .
CC(C)Nc1nc(Nc2ccc(F)cc2)c2sccc2n1 | . | . | 1.3 | . | 1.8 | -5.6 | . | .
COc1cc(NC(=O)N2CCc3nc(Nc4cc(Cl)cc(Cl)c4)ncc3C2)cc(OC)c1OC | . | . | 1.8 | . | 0.3 | 8.7 | . | .
CCN(CC)CC(=O)Nc1nc(-c2ccc(Cl)cc2)cs1 | -0.4 | 2.8 | 1.0 | 40.9* | 2.8 | -2.4 | -0.2 | 3.5
O=[N+]([O-])c1cccc(/C=C/c2nc(C=Nc3ccc4ccccc4c3)c(O)o2)c1 | 0.8 | 1.1 | 5.2 | 33.2* | 4.3 | 2.2 | 19.7 | 28.1*
Cc1nn(-c2ncc(C(F)(F)F)cc2Cl)c(=O)n1-c1c(F)cccc1F | -2.9 | 0.7 | -0.8 | 32.3* | -1.0 | -0.4 | 2.6 | 2.4
CCCCCN1C=CC=C/C1=C\C=C(C#N)C#N | 16.1 | . | 1.5 | 40.7* | 10.8 | 34.3 | 44.1* | 57.6*
C[C@@H]1CCCCO[C@@H](CN(C)C(=O)CCC(F)(F)F)[C@@H](C)CN([C@H](C)CO)C(=O)c2cc(N(C)C)ccc2O1 | . | . | 4.0 | . | 4.0 | -1.8 | . | .
Cc1ccc(N=Nc2[nH]c3ccccc3c2O)cc1 | 15.3 | -3.4 | 8.3 | 24.3* | 7.1 | -24.6 | -7.5 | 2.8
N#Cc1ccccc1OCC(=O)Nc1ccc2c(c1)OCO2 | . | . | -1.5 | . | 3.7 | 1.8 | . | .
Cc1sc(NC(=S)NC(=O)c2ccccc2)c(C#N)c1C | 4.6 | 2.0 | 0.3 | 1.8 | -1.2 | 3.5 | . | .
O=C1CC(=O)N(Cc2cccs2)C(=O)N1 | 9.1 | -1.4 | 12.4 | 62.0* | 6.5 | 35.9 | 16.3 | 22.9*
Cc1cccc(N/C=C/c2onc(C)c2[N+](=O)[O-])c1 | 2.3 | 7.0 | 0.9 | 62.4* | 3.0 | 13.2 | 63.7* | 72.7*
N#C/C(=C\c1ccc(O)c(O)c1)C(=O)N1CCCC1 | 3.6 | -1.0 | 1.3 | 1.1 | 1.3 | -8.5 | . | .
CCCCc1ccc(C2C(C#N)=C(N)SC(N)=C2C#N)s1 | 15.4 | . | . | 136.7* | . | . | 63.6* | 76.2*
Cc1nc(NC(=O)/C=C/c2ccco2)sc1C | -4.9 | 6.9 | -3.0 | 3.8 | -0.2 | -15.2 | . | .
COC(=O)CSc1nc(N)c2c3c(sc2n1)C(c1ccccc1)SC(c1ccccc1)C3 (stereo not given) | 5.9 | -31.1 | 24.8 | 72.2* | 24.7 | . | 22.4 | 31.4*
CCOc1ccccc1Nc1cc(C)c2cccc(C)c2n1 | -1.6 | 6.4 | 2.2 | -3.1 | -1.2 | 2.8 | . | .
O=c1ccn([C@@H]2O[C@H](CNCc3c(OCc4ccccc4F)ccc4ccccc34)[C@@H](O)[C@H]2O)c(=O)[nH]1 | . | . | -1.3 | . | -3.8 | -22.9 | . | .
C[n+]1cn(/N=C/c2ccccc2)c2ccccc21 | -1.7 | -0.8 | -9.7 | -3.3 | 2.0 | 0.0 | . | .
CC1(C)CC(=O)C(C=Nc2cc(C(=O)c3ccccc3)ccc2N)=C(O)C1 | -0.2 | -4.2 | 29.4 | 27.5* | 31.1 | . | 7.4 | 11.9
Cc1cc(C)n2nc(-c3ccsc3-n3c(C)ccc3C)cc2n1 | 5.8 | 2.7 | 24.9 | 44.6* | 32.1 | . | 53.2* | 64.0*
SMILES | IDE cell inh | IDE act | CSN inh | TPT1 inhibitor | HNF4A DNA FP | Rpn11 inh | caTPT1 confirm | RNase T1 inh
CCc1ccc(-c2cc(C(=O)Nc3c(C)n(C)n(-c4ccccc4)c3=O)c3ccccc3n2)s1 | -6.6 | -0.3 | 7.2 | 25.3* | 18.9 | 22.7 | 32.7* | 42.8*
COc1cc(NCCCn2cnc3c(OCc4ccccc4)ncnc32)cc(OC)c1OC | . | 2.6 | -5.0 | . | 0.1 | -7.7 | . | .
COC(=O)CSc1nc(N)c2c3c(sc2n1)CCCC3 | 2.8 | -1.0 | 1.0 | -6.3 | -2.0 | 3.9 | . | .
COC(=O)c1sc2cc([N+](=O)[O-])cc(SCC(C)C)c2c1N | 8.0 | -2.1 | 20.9 | 42.8* | 29.2 | . | 28.6* | 40.6*
C=CCN1C(=O)[C@@H]2Cc3c([nH]c4ccccc34)C(c3cc(OC)c(OC)c(OC)c3)N2C1=S (stereo not given in full) | 14.7 | -66.7 | 23.8 | 56.8* | 33.2 | . | 47.4* | 56.9*
O=C(O)c1ccc(N=Nc2c(O)[nH]c3cc(Cl)ccc23)cc1 | 12.9 | -37.1 | 8.8 | 29.2* | 20.4 | 43.7* | 54.2* | 67.2*
Cc1ccc(-c2nc3sc(C#N)c(N)n3c(=O)c2C#N)cc1 | 10.1 | -4.5 | 29.4 | 24.3* | 30.0 | . | 34.5* | 47.9*
Cc1cc(/C=C2\SC(=S)N(Cc3ccco3)C2=O)c(C)n1-c1ccccc1 | 11.6 | -6.2 | 24.4 | 101.6* | 45.5* | . | 98.5* | 105.8*
COc1ccc(C2C(C#N)=C(N)N(c3cccnc3)C3=C2C(=O)CCC3)cc1Cn1cc([N+](=O)[O-])cn1 (stereo not given) | 2.8 | -3.9 | 5.2 | 37.1* | 27.9 | 29.3 | 43.5* | 55.2*
CCCCCCn1c(=O)n2n(c1=O)[C@@H]1CN(S(=O)(=O)c3ccc(C)cc3)C[C@]1(O)[C@@H](OC(=O)Nc1cccs1)C2 | . | . | -2.9 | . | 2.1 | 10.1 | . | .
Cc1c(-c2ccc(O)cc2)nc2nc(-c3ccccc3)c(-c3ccccc3)nn12 | 91.8* | . | . | 27.4* | . | . | 49.0* | 66.6*
CCOc1ccc(NC(=O)Cn2ncc3ccccc32)cc1 | . | -2.1 | 3.2 | . | -2.7 | 1.8 | . | .
O=C1/C(=C/C=C/c2ccco2)SC(=S)N1NS(=O)(=O)c1ccccc1 | 2.1 | -4.9 | 61.9 | 85.2* | -58.0 | . | 66.6* | 34.1*
CC(=O)Nc1cccc(C(=O)/C=C/c2ccc(/C=C/C(=O)c3cccc(NC(C)=O)c3)cc2)c1 | -1.3 | . | . | -5.0 | . | . | . | .
CC1(C(=O)NCc2ccccc2)CSCC(=O)N1Cc1cccc(F)c1 (stereo not given) | . | . | 8.2 | . | -0.1 | . | . | .
O=C1CCCCC1C(O)c1ccc(Cl)cc1 (stereo not given) | 7.6 | . | . | 81.6* | . | . | 1.2 | 3.2
COc1cccc(C2Oc3ccccc3C3CC(c4cccs4)=NN32)c1 (stereo not given) | 5.9 | . | 7.0 | 61.2* | 5.0 | 31.7 | 32.6* | 45.8*
